Reference: ChEMBL document CHEMBL1137812, “Leishmanicidal and antiplasmodial activity of constituents of Smirnowia iranica” (J Nat Prod, 2002)
pIC50: −log10 of the molar value.

What was measured:
[1] = Toxicity in human erythrocytes assessed as morphological changes up to 67 uM after 48 hrs by Giemsa staining; format: cell-based; settings: erythrocyte
Plasmodium falciparum = test: Antiplasmodial activity against chloroquine-sensitive Plasmodium falciparum 3D7 after 48 hrs as reduced [3H]phenylalanine uptake
Leishmania infantum [2] = test: Antileishmanial activity against Leishmania infantum D.SCH promastigotes after 96 hrs by MTT assay; format: functional, organism-based
Method in brief: (§1)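 Promastigotes recovered from liquid-nitrogen cryopreservation were exposed to compounds for 96 h. Parasite viability was read by MTT.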

Leishmania donovani [3] = test: Antileishmanial activity against Leishmania donovani LV9 promastigotes after 96 hrs by MTT assay; format: functional, organism-based; settings: LV9, 96 h; method in brief: as §1
RAW264.7 = test: Cytotoxicity against mouse macrophage RAW264.7 cells after 48 hrs by MTT assay; format: cell-based; settings: RAW264.7, 48 h
Method in brief: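 Noninfected RAW 264.7 cells were run in parallel with the intracellular amastigote assay and exposed to compounds for 48 h. Viable cells were quantified by MTT.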

Leishmania major = test: Antileishmanial activity against Leishmania major LV39 promastigotes after 96 hrs by MTT assay; format: functional, organism-based; settings: LV39, 96 h; method in brief: as §1
Leishmania donovani [4] = test: Antileishmanial activity against Leishmania donovani LV9 amastigotes infected in mouse RAW 264.7 cells after 72 hrs by MTT assay; format: functional, organism-based
Method in brief: (§2)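 RAW 264.7 macrophages infected in vitro with stationary-phase promastigotes, seeded at 1 × 10^5 cells per well in RPMI with 10% fetal calf serum and held 24 h at 37 °C for amastigote transformation. Compounds added, duplicate wells, 72 h at 37 °C. Cells lysed with 0.008% SDS, then post-lysis medium added and plates held 3-4 days at 25 °C. Recovered promastigotes quantified by MTT.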

Leishmania infantum [5] = test: Antileishmanial activity against Leishmania infantum D.SCH amastigotes infected in mouse RAW 264.7 cells after 72 hrs by MTT assay; format: functional, organism-based; method in brief: as §2
[6] = Toxicity in human erythrocytes assessed as formation of echinocytes and ghost cells at 130 to 300 uM after 48 hrs by Giemsa staining; format: cell-based; settings: erythrocyte
[7] = Toxicity in human erythrocytes assessed as morphological changes at IC50 after 48 hrs by Giemsa staining; format: cell-based; settings: erythrocyte

For COc1ccc([C@@H]2COc3c(ccc(O)c3CC=C(C)C)C2)c(OC)c1O, which Activity [1] is on record?
The Activity was “Non-toxic”.

And the pIC50 (Plasmodium falciparum)?
Its pIC50 is 4.99.

And the pIC50 (Leishmania infantum [2])?
The pIC50 was 5.04.

And the pIC50 (Leishmania donovani [3])?
Its pIC50 is 5.16.

And the pIC50 (RAW264.7)?
Its pIC50 is 3.66.

And the pIC50 (Leishmania major)?
Its pIC50 is 5.10.

And the pIC50 (Leishmania donovani [4])?
The pIC50 was 4.00.

What about the pIC50 (Leishmania infantum [5]) of the same compound?
The pIC50 was 3.96.

With C/C=C/C1=C(OC)C(=O)C(OC)=C(OC)C1=O as the compound, how does the pIC50 (Plasmodium falciparum) read?
Its pIC50 is less than 3.70.

What about the pIC50 (Leishmania infantum [2]) of the same compound?
Its pIC50 is 4.13.

What about the pIC50 (Leishmania donovani [3]) of the same compound?
The pIC50 was 4.01.

What about the pIC50 (RAW264.7) of the same compound?
The pIC50 was 3.59.

And the pIC50 (Leishmania major)?
Its pIC50 is 4.14.

What about the pIC50 (Leishmania donovani [4]) of the same compound?
Its pIC50 is less than 3.10.

And the pIC50 (Leishmania infantum [5])?
Its pIC50 is less than 3.10.

With C/C=C/c1cc(OC)c(OC)c(O)c1OC as the compound, how does the pIC50 (Plasmodium falciparum) read?
Its pIC50 is less than 3.70.

What about the pIC50 (Leishmania infantum [2]) of the same compound?
Its pIC50 is 3.70.

What about the pIC50 (Leishmania donovani [3]) of the same compound?
Its pIC50 is 3.63.

And the pIC50 (RAW264.7)?
The pIC50 was 3.90.

And the pIC50 (Leishmania major)?
Its pIC50 is 3.41.

And the pIC50 (Leishmania donovani [4])?
Its pIC50 is 3.23.

What about the pIC50 (Leishmania infantum [5]) of the same compound?
The pIC50 was less than 3.10.

With C/C=C/c1cc(O)c(OC)c(OC)c1 as the compound, how does the pIC50 (Plasmodium falciparum) read?
Its pIC50 is less than 3.70.

And the pIC50 (Leishmania infantum [2])?
The pIC50 was 3.57.

What about the pIC50 (Leishmania donovani [3]) of the same compound?
Its pIC50 is 3.40.

And the pIC50 (RAW264.7)?
Its pIC50 is 3.55.

And the pIC50 (Leishmania major)?
Its pIC50 is 3.43.

And the pIC50 (Leishmania donovani [4])?
The pIC50 was less than 3.10.

And the pIC50 (Leishmania infantum [5])?
Its pIC50 is less than 3.10.

What does the source list for C[C@@H]1[C@H](O)[C@@H](C)/C=C/C=C/C=C/C=C/C=C/C=C/C=C/[C@H](O[C@@H]2O[C@H](C)[C@@H](O)[C@H](N)[C@@H]2O)C[C@@H]2O[C@](O)(C[C@@H](O)C[C@@H](O)[C@H](O)CC[C@@H](O)C[C@@H](O)CC(=O)O[C@H]1C)C[C@H](O)[C@H]2C(=O)O [AMPHOTERICIN B]?
pIC50 (Leishmania infantum [2]): 7.70; pIC50 (Leishmania major): 7.52; pIC50 (Leishmania donovani [4]): 7.40; pIC50 (Leishmania infantum [5]): 7.40

For COc1ccc([C@@H]2COc3c(ccc4occc34)C2)c(OC)c1O [SMIRANICIN], which Activity [6] is on record?
The Activity was “Toxic”.

And the pIC50 (Plasmodium falciparum)?
Its pIC50 is 4.24.

What about the pIC50 (Leishmania infantum [2]) of the same compound?
Its pIC50 is 4.95.

And the pIC50 (Leishmania donovani [3])?
Its pIC50 is 4.64.

What about the pIC50 (RAW264.7) of the same compound?
Its pIC50 is 3.71.

What about the pIC50 (Leishmania major) of the same compound?
Its pIC50 is 4.76.

And the pIC50 (Leishmania donovani [4])?
The pIC50 was 3.95.

And the pIC50 (Leishmania infantum [5])?
Its pIC50 is 4.09.

And the Activity [7]?
The Activity was “Non-toxic”.

With COc1ccc([C@@H]2COc3c(ccc4c3C=CC(C)(C)O4)C2)c(OC)c1O [GLYASPERIN H] as the compound, how does the Activity [6] read?
Its Activity is “Toxic”.

And the pIC50 (Plasmodium falciparum)?
Its pIC50 is 4.48.

And the pIC50 (Leishmania infantum [2])?
The pIC50 was 4.85.

And the pIC50 (Leishmania donovani [3])?
The pIC50 was 4.60.

What about the pIC50 (RAW264.7) of the same compound?
Its pIC50 is 3.76.

What about the pIC50 (Leishmania major) of the same compound?
Its pIC50 is 4.63.

What about the pIC50 (Leishmania donovani [4]) of the same compound?
Its pIC50 is 4.11.

What about the pIC50 (Leishmania infantum [5]) of the same compound?
Its pIC50 is 4.05.

And the Activity [7]?
Its Activity is “Non-toxic”.
